Source: ChEMBL document CHEMBL5724801, “EUbOPEN Chemogenomics Library - Multiplex” (2024)
“And” between values parts separate entries of the source, which are not always exact repeats. Identical values can stand only once.

Tested on: HEK-293T
Assay: Multiplex assay against HEK293T
Format: toxicity, cell-based
Conditions: human
Outline: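 Live cells carried four stains from seeding: Hoechst33342, BioTracker Green Microtubule Cytoskeleton Dye, MitoTracker Red and Annexin V Alexa Fluor 680. They were imaged on a CQ1 microscope at 37°C and 5% CO2 after compound addition. Using CellPathfinder machine-learning gating, cells were split into Hoechst high-intensity objects or normal cells, normal cells into healthy, pyknosed or fragmented nuclei, and pyknosed cells into mitotic or apoptotic; tubulin, mitochondrial-mass and membrane-permeability phenotypes are per cents of healthy-nucleus cells.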

[1] = 12 h, 1 µM, compound concentration 1 uM
[2] = 12 h, 10 µM, compound concentration 10 uM
[3] = 24 h, 1 µM, compound concentration 1 uM
[4] = 24 h, 10 µM, compound concentration 10 uM
[5] = 48 h, 1 µM, compound concentration 1 uM
[6] = 48 h, 10 µM, compound concentration 10 uM

CCCCC[C@H](O)/C=C/[C@H]1[C@H](O)CC(=O)[C@@H]1CCCCCCC(=O)O [ALPROSTADIL]
Population Apoptotic (%) [1]: 35% and 50% | Population Fragmented Nuclei (%) [1]: 7% and 6% | Population Healthy Nuclei (%) [1]: 79% and 80% | Population Hoechst High Intensity Objects (%) [1]: 7% and 6% | Population Membrane Permeable-Phenotype (%) [1]: 0% | Population Mitochondria Different-Phenotype (%) [1]: 42% and 55% | Population Mitotic Cells (%) [1]: 64% and 49% | Population Normal (%) [1]: 92% and 93% | Population Pyknosed Nuclei (%) [1]: 13% | Population Tubulin-Different-Phenotype (%) [1]: 28% and 18% | Total Cell Count [1]: 471 and 392 | Population Apoptotic (%) [2]: 33% | Population Fragmented Nuclei (%) [2]: 7% | Population Healthy Nuclei (%) [2]: 78% and 75% | Population Hoechst High Intensity Objects (%) [2]: 6% and 9% | Population Membrane Permeable-Phenotype (%) [2]: 1% and 0% | Population Mitochondria Different-Phenotype (%) [2]: 48% and 64% | Population Mitotic Cells (%) [2]: 66% | Population Normal (%) [2]: 93% and 90% | Population Pyknosed Nuclei (%) [2]: 14% and 17% | Population Tubulin-Different-Phenotype (%) [2]: 33% and 30% | Total Cell Count [2]: 318 and 309 | Population Apoptotic (%) [3]: 35% and 34% | Population Fragmented Nuclei (%) [3]: 9% and 6% | Population Healthy Nuclei (%) [3]: 79% and 85% | Population Hoechst High Intensity Objects (%) [3]: 3% and 4% | Population Membrane Permeable-Phenotype (%) [3]: 1% and 0% | Population Mitochondria Different-Phenotype (%) [3]: 22% and 35% | Population Mitotic Cells (%) [3]: 64% and 65% | Population Normal (%) [3]: 96% and 95% | Population Pyknosed Nuclei (%) [3]: 10% and 8% | Population Tubulin-Different-Phenotype (%) [3]: 15% and 14% | Total Cell Count [3]: 605 and 526 | Population Apoptotic (%) [4]: 32% and 36% | Population Fragmented Nuclei (%) [4]: 11% and 7% | Population Healthy Nuclei (%) [4]: 76% and 79% | Population Hoechst High Intensity Objects (%) [4]: 2% and 8% | Population Membrane Permeable-Phenotype (%) [4]: 0% | Population Mitochondria Different-Phenotype (%) [4]: 26% and 50% | Population Mitotic Cells (%) [4]: 67% and 63% | Population Normal (%) [4]: 97% and 91% | Population Pyknosed Nuclei (%) [4]: 12% | Population Tubulin-Different-Phenotype (%) [4]: 23% and 22% | Total Cell Count [4]: 439 and 345 | Population Apoptotic (%) [5]: 32% and 13% | Population Fragmented Nuclei (%) [5]: 13% and 16% | Population Healthy Nuclei (%) [5]: 79% and 77% | Population Hoechst High Intensity Objects (%) [5]: 2% and 3% | Population Membrane Permeable-Phenotype (%) [5]: 2% and 0% | Population Mitochondria Different-Phenotype (%) [5]: 12% and 21% | Population Mitotic Cells (%) [5]: 67% and 86% | Population Normal (%) [5]: 97% and 96% | Population Pyknosed Nuclei (%) [5]: 7% and 6% | Population Tubulin-Different-Phenotype (%) [5]: 11% and 12% | Total Cell Count [5]: 1005 and 714 | Population Apoptotic (%) [6]: 25% and 20% | Population Fragmented Nuclei (%) [6]: 15% and 14% | Population Healthy Nuclei (%) [6]: 76% and 79% | Population Hoechst High Intensity Objects (%) [6]: 2% | Population Membrane Permeable-Phenotype (%) [6]: 1% and 0% | Population Mitochondria Different-Phenotype (%) [6]: 17% and 30% | Population Mitotic Cells (%) [6]: 75% and 80% | Population Normal (%) [6]: 97% | Population Pyknosed Nuclei (%) [6]: 7% and 6% | Population Tubulin-Different-Phenotype (%) [6]: 15% and 14% | Total Cell Count [6]: 685 and 537

Cn1cc(C(=O)OCC2CCN(CCNS(C)(=O)=O)CC2)c2ccccc21
Population Apoptotic (%) [1]: 39% and 56% | Population Fragmented Nuclei (%) [1]: 5% and 9% | Population Healthy Nuclei (%) [1]: 83% and 76% | Population Hoechst High Intensity Objects (%) [1]: 7% and 8% | Population Membrane Permeable-Phenotype (%) [1]: 0% | Population Mitochondria Different-Phenotype (%) [1]: 35% and 62% | Population Mitotic Cells (%) [1]: 60% and 43% | Population Normal (%) [1]: 92% and 91% | Population Pyknosed Nuclei (%) [1]: 10% and 14% | Population Tubulin-Different-Phenotype (%) [1]: 22% and 28% | Total Cell Count [1]: 466 and 248 | Population Apoptotic (%) [2]: 47% and 43% | Population Fragmented Nuclei (%) [2]: 10% | Population Healthy Nuclei (%) [2]: 73% and 71% | Population Hoechst High Intensity Objects (%) [2]: 6% and 10% | Population Membrane Permeable-Phenotype (%) [2]: 0% | Population Mitochondria Different-Phenotype (%) [2]: 55% and 73% | Population Mitotic Cells (%) [2]: 52% and 56% | Population Normal (%) [2]: 93% and 89% | Population Pyknosed Nuclei (%) [2]: 15% and 18% | Population Tubulin-Different-Phenotype (%) [2]: 53% and 47% | Total Cell Count [2]: 479 and 393 | Population Apoptotic (%) [3]: 29% and 48% | Population Fragmented Nuclei (%) [3]: 6% and 12% | Population Healthy Nuclei (%) [3]: 82% and 76% | Population Hoechst High Intensity Objects (%) [3]: 4% and 5% | Population Membrane Permeable-Phenotype (%) [3]: 1% and 0% | Population Mitochondria Different-Phenotype (%) [3]: 21% and 42% | Population Mitotic Cells (%) [3]: 70% and 51% | Population Normal (%) [3]: 95% and 94% | Population Pyknosed Nuclei (%) [3]: 10% | Population Tubulin-Different-Phenotype (%) [3]: 16% and 17% | Total Cell Count [3]: 650 and 283 | Population Apoptotic (%) [4]: 35% and 48% | Population Fragmented Nuclei (%) [4]: 11% and 10% | Population Healthy Nuclei (%) [4]: 74% and 79% | Population Hoechst High Intensity Objects (%) [4]: 5% and 6% | Population Membrane Permeable-Phenotype (%) [4]: 1% and 0% | Population Mitochondria Different-Phenotype (%) [4]: 43% and 56% | Population Mitotic Cells (%) [4]: 64% and 51% | Population Normal (%) [4]: 94% and 93% | Population Pyknosed Nuclei (%) [4]: 13% and 9% | Population Tubulin-Different-Phenotype (%) [4]: 50% and 37% | Total Cell Count [4]: 587 and 491 | Population Apoptotic (%) [5]: 25% and 44% | Population Fragmented Nuclei (%) [5]: 12% and 11% | Population Healthy Nuclei (%) [5]: 78% and 82% | Population Hoechst High Intensity Objects (%) [5]: 3% and 4% | Population Membrane Permeable-Phenotype (%) [5]: 1% and 3% | Population Mitochondria Different-Phenotype (%) [5]: 12% and 23% | Population Mitotic Cells (%) [5]: 74% and 55% | Population Normal (%) [5]: 96% and 95% | Population Pyknosed Nuclei (%) [5]: 8% and 6% | Population Tubulin-Different-Phenotype (%) [5]: 10% and 11% | Total Cell Count [5]: 1090 and 490 | Population Apoptotic (%) [6]: 38% | Population Fragmented Nuclei (%) [6]: 16% and 13% | Population Healthy Nuclei (%) [6]: 77% and 79% | Population Hoechst High Intensity Objects (%) [6]: 6% and 4% | Population Membrane Permeable-Phenotype (%) [6]: 1% and 0% | Population Mitochondria Different-Phenotype (%) [6]: 31% and 37% | Population Mitotic Cells (%) [6]: 61% | Population Normal (%) [6]: 93% and 95% | Population Pyknosed Nuclei (%) [6]: 6% | Population Tubulin-Different-Phenotype (%) [6]: 28% and 26% | Total Cell Count [6]: 883 and 758

CN1[C@@H](CC(=O)c2ccccc2)CCC[C@H]1C[C@H](O)c1ccccc1.Cl [LOBELINE HYDROCHLORIDE]
Population Apoptotic (%) [1]: 5.84% and 10.26% | Population Fragmented Nuclei (%) [1]: 1.05% and 2.84% | Population Hoechst High Intensity Objects (%) [1]: 0.52% and 0% | Population Membrane Permeable-Phenotype (%) [1]: 0% | Population Mitochondria Different-Phenotype (%) [1]: 33.04% and 30% | Population Mitotic Cells (%) [1]: 94.16% and 89.74% | Population Normal (%) [1]: 99.48% and 100% | Population Pyknosed Nuclei (%) [1]: 40.31% and 82.98% | Total Cell Count [1]: 384 and 141 | Population Apoptotic (%) [2]: 13.08% and 13.61% | Population Fragmented Nuclei (%) [2]: 4.88% and 1.1% | Population Healthy Nuclei (%) [2]: 49.83% and 17.68% | Population Hoechst High Intensity Objects (%) [2]: 0% and 0.55% | Population Membrane Permeable-Phenotype (%) [2]: 0.7% and 0% | Population Mitochondria Different-Phenotype (%) [2]: 17.48% and 37.5% | Population Mitotic Cells (%) [2]: 86.92% and 86.39% | Population Normal (%) [2]: 100% and 99.45% | Population Pyknosed Nuclei (%) [2]: 45.3% and 81.22% | Total Cell Count [2]: 287 and 182 | Population Apoptotic (%) [3]: 12.24% and 13.68% | Population Fragmented Nuclei (%) [3]: 2.04% and 2.68% | Population Healthy Nuclei (%) [3]: 74.92% and 33.56% | Population Hoechst High Intensity Objects (%) [3]: 0% | Population Membrane Permeable-Phenotype (%) [3]: 1.67% and 0% | Population Mitochondria Different-Phenotype (%) [3]: 11.3% and 14% | Population Mitotic Cells (%) [3]: 87.76% and 86.32% | Population Normal (%) [3]: 100% | Population Pyknosed Nuclei (%) [3]: 23.04% and 63.76% | Population Tubulin-Different-Phenotype (%) [3]: 10.46% and 6% | Population Apoptotic (%) [4]: 16.35% and 24.8% | Population Fragmented Nuclei (%) [4]: 2.39% and 1.53% | Population Healthy Nuclei (%) [4]: 69.95% and 34.69% | Population Hoechst High Intensity Objects (%) [4]: 0% | Population Membrane Permeable-Phenotype (%) [4]: 1.52% and 1.47% | Population Mitochondria Different-Phenotype (%) [4]: 18.63% and 22.06% | Population Mitotic Cells (%) [4]: 83.65% and 75.2% | Population Normal (%) [4]: 100% | Population Pyknosed Nuclei (%) [4]: 27.66% and 63.78% | Population Tubulin-Different-Phenotype (%) [4]: 12.55% and 11.76% | Total Cell Count [4]: 376 and 196 | Population Apoptotic (%) [5]: 7.27% and 13.92% | Population Fragmented Nuclei (%) [5]: 2.75% and 1.71% | Population Healthy Nuclei (%) [5]: 84.62% and 53.14% | Population Hoechst High Intensity Objects (%) [5]: 0% | Population Membrane Permeable-Phenotype (%) [5]: 5.33% and 1.08% | Population Mitochondria Different-Phenotype (%) [5]: 11.75% and 19.35% | Population Mitotic Cells (%) [5]: 92.73% and 86.08% | Population Normal (%) [5]: 100% | Population Fragmented Nuclei (%) [6]: 2.84% and 1.89% | Population Healthy Nuclei (%) [6]: 86.48% and 58.49% | Population Hoechst High Intensity Objects (%) [6]: 0% and 0.75% | Population Membrane Permeable-Phenotype (%) [6]: 2.5% and 0% | Population Mitochondria Different-Phenotype (%) [6]: 30.22% and 37.42% | Population Mitotic Cells (%) [6]: 94.68% and 75.24% | Population Normal (%) [6]: 100% and 99.25%
